# The source made the active and inactive calls.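 The calls were made as follows: active = half-maximal effective dose for blocking growth of human endothelial cells at most 100 µM; inactive = the rest.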
# Tested on: HUVEC proliferation, viability ATP luminescence
# Assay: HUVEC proliferation inhibition, dose response, cell-based, ATP luminescence (AID 822);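 also: cells exposed to compound for 72 h before the ATP read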
# Procedure, shortened: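 Assay system: HUVEC primary endothelial cells, low passage (≤12) | Doses: 0.039–20 µM, 0.2% DMSO | Incubation: 72 h compound exposure at 37 °C | Detection: CellTiter-Glo ATP luminescence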
row,Compound,EC50
1,CCOC(=O)c1cnc(-n2nc(C)cc2C)nc1NC1CCCCC1,0.27 µM
2,CC1CCCCN1S(=O)(=O)c1ccc(C(=O)Nc2nnc(-c3ccccc3Cl)o2)cc1 (configuration not stated),2.71 µM
3,COC(=O)C1=C(O)/C(=C\c2ccc(CNC(=O)C(=O)Nc3ccc(C)cc3)o2)N=C1C,19.4 µM
4,CCCCCCn1c(C)nc2c(c1=O)c1nc3ccccc3nc1n2/N=C/c1ccco1,14.5 µM
5,O=C(Nc1ccccc1)c1cccc(-c2nnc(-c3ccccc3)o2)c1,10.6 µM
6,CCn1c(SCC(N)=O)nnc1-c1ccc2[nH]c(C)c(C)c2c1,> 10 µM (inactive)
7,CCn1c(=N)n(CC(=O)C23CC4CC(CC(C4)C2)C3)c2ccccc21,8.77 µM
8,OCc1ccc(O)c2ncccc12,20.5 µM
9,CCN(CC)c1ccc2c(c1)oc(=O)c1c(Cl)cc(=O)oc12,2.05 µM
10,CN1CCN(c2ccccc2NC(=O)c2cccc(OCc3ccccc3)c2)CC1,10.8 µM
11,N#C/C(=C/c1ccc(N2CCCCCC2)o1)c1ccc(F)cc1,12.6 µM
12,CC(C)c1nnc(NC(=O)CCS(=O)(=O)c2nc(-c3cccs3)cc(C(F)(F)F)n2)s1,9.9 µM
13,CCN(CCNC(=O)C1CCN(Cc2nc(-c3ccc(Cl)cc3)oc2C)CC1)c1ccccc1,5.82 µM
14,Cc1ccc(C)c(C(C)NC(=O)C2C3CCC(O3)C2C(=O)O)c1 (configuration not stated),16.3 µM
15,c1ccc(CC2CCN(C3=Nc4cccc5cccc3c45)CC2)cc1,3.02 µM
16,COC(=O)c1c(NC(=O)c2ccco2)sc(C(=O)Nc2ccc(F)cc2)c1C,2.98 µM
17,C#CCn1c(=NC(=O)c2ccc(Br)s2)sc2cccc(OC)c21,12.2 µM
18,CCCc1ccc(Oc2c(-c3ccc(O)c(C)c3O)n[nH]c2C)cc1,9.55 µM
19,COc1ccc2nc(NC(=O)CSC3=NCCS3)sc2c1,4.95 µM
20,CCOC(=O)c1cc2c(N)c(C(=O)c3cc(C#N)c(SC)nc3C)sc2nc1C,5.27 µM
21,COC(=O)Nc1ccc(S(=O)(=O)N2c3ccccc3CCC2C)cc1 (configuration not stated),9.54 µM
22,COc1ccc(-c2ccc(C#N)c(SCC(=O)Nc3sc4c(c3C#N)CCC4)n2)cc1OC,4.67 µM

row,Compound,EC50
1,O=Cc1ccc(Sc2nnc(-c3ccccc3)o2)c([N+](=O)[O-])c1,11.4 µM
2,Cc1nc2sccn2c(=O)c1CCN1CCC(=C(c2ccc(F)cc2)c2ccc(F)cc2)CC1,8.98 µM
3,Cc1cccc(NC(=O)c2cc(NC(=O)c3ccco3)ccc2N2CCCCC2)c1,13.3 µM
4,CN1C[C@H](CNC(=O)OCc2ccccc2)C[C@@H]2c3cccc4c3c(cn4C)C[C@H]21,8.44 µM
5,O=C(CCN1CCN(Cc2ccccc2)CC1)Nc1ccc(OCc2ccccc2)cc1,14.1 µM
6,O=C(NCCC1=CCCCC1)C1CCN(Cc2cnn(-c3ccccc3)c2-n2cccc2)CC1,15.1 µM
7,O=C(Nc1ccc(Cl)c(Cl)c1)C1=Cc2ccccc2OC1,7.93 µM
8,O=c1[nH]c(Nc2nc3ccccc3o2)nc2c1CCCC2,17.3 µM
9,C=CCc1ccc(OCC(O)CN2CCC(Cc3ccccc3)CC2)c(OC)c1 (configuration not stated),9.81 µM
10,COc1ccc(-n2nnnc2S(=O)(=O)CC(=O)N2CCCCC2)cc1,7.76 µM
11,CCOC(=O)c1ccc(NC(=O)CCc2nc(-c3cccc(C)c3)no2)cc1,19.2 µM
12,CCCCN(CC)S(=O)(=O)c1ccc(C(=O)Nc2nnc(-c3ccccc3Cl)o2)cc1,3.8 µM
13,Cc1ccc(S(=O)(=O)N2CCCN(S(=O)(=O)c3ccc(C(F)(F)F)cc3)CC2)cc1,7.11 µM
14,CC(C)COC(=O)c1ccc2c(c1O)C(=O)c1ccccc1C2=O,3.11 µM
15,O=C1C=C(c2ccc(Cl)cc2)C(=O)N1Nc1ccccc1,10.7 µM
16,Cc1nn(CC(=O)Nc2ccc3c(c2)oc2ccccc23)c(=O)c2ccccc12,6.25 µM
17,CC1(C)Nc2ccc(O)cc2-c2c1ssc2=S,4.58 µM
18,CCOc1cc(C(=O)CSc2nnc(CNc3ccc(Cl)cc3)o2)ccc1NC(=O)CC,15.7 µM
19,CC(=O)SC(C[N+](=O)[O-])c1cn(C(C)=O)c2ccccc12 (configuration not stated),6.72 µM
20,CCN(CC)CCn1c2ccccc2c2cnc(N)c(C#N)c21,15.2 µM
21,Cc1ccc(C2Oc3ccccc3C3=C2C(c2cccs2)n2ncnc2N3)cc1 (configuration not stated),13.4 µM
22,COc1ccc(-c2cc(C#N)nc(N3CCNCC3)n2)cc1,12.8 µM

row,Compound,EC50
1,OCCNc1nc2ccccc2n1-c1ncnc2sc3c(c12)CCC3,11.4 µM
2,COc1ccc2cc3cc(C(=O)Nc4ccc5c(c4)OCO5)oc3nc2c1,4.64 µM
3,COCc1cc(CN2CCCC2)c(O)c2ncccc12,> 10 µM (inactive)
4,CNC(=O)c1ccc(-c2sc3nc(N4CCOCC4)c4c(c3c2N)CCCC4)o1,10.5 µM
5,O=C(Nc1ccc2c(c1)OCO2)c1cc(C2CC2)on1,6.54 µM
6,CN1CCN(c2ccccc2NC(=O)c2ccc(OCc3ccccc3)cc2)CC1,10.8 µM
7,COc1ccc(O)c(-c2cc(-c3cccc(Br)c3)n[nH]2)c1,10.8 µM
8,CC(C)OCCCN1C(=O)c2[nH]nc(-c3ccccc3O)c2C1c1cccc(Cl)c1 (configuration not stated),15.7 µM
9,CCOc1cc(S(=O)(=O)N2CC=C(c3ccc(F)cc3)CC2)c(OCC)cc1-n1cnnn1,20 µM
10,Cc1cc(C)c2c(=O)n(CC(=O)NCCCN3CCN(c4ccccc4F)CC3)sc2n1,12.3 µM
11,Brc1ccccc1OCCCn1cnc2ccccc21,13.2 µM
12,COc1ccc(-n2c(SCC(=O)Nc3sc4c(c3C#N)CCCC4)nnc2-c2ccc(O)cc2)cc1,4.32 µM
13,CCc1[nH]nc2c1C(c1ccc(Br)s1)C(C#N)=C(N)O2 (configuration not stated),14 µM
14,O=C(CSc1ccc2c(c1)OCCO2)Nc1ccc(Cl)cn1,5.53 µM
15,CCCCN(C)S(=O)(=O)c1ccc(C(=O)Nc2nnc(-c3cccs3)o2)cc1,1.69 µM
16,N#Cc1nc(-c2ccc(OCc3ccccc3Cl)cc2)oc1NCCCn1ccnc1,2.55 µM
17,CN1CCN(c2ccc(NC(=O)c3cccc(OCc4ccccc4)c3)cc2)CC1,11.4 µM
18,CCCCc1nc2sc3c(SCC(=O)NCc4ccco4)ncnc3c2c2c1CCC2,13.4 µM
19,CCN1CCN(c2cc(C)c3cc(NC(=O)c4ccc(OC)c(OC)c4)ccc3n2)CC1,13.6 µM
20,COc1ccc(Cc2nc(C(=O)Nc3ccc(Cl)cc3)cs2)cc1,19.9 µM
21,Clc1ccc(COC(Cn2ccnc2)c2ccc(Cl)cc2Cl)cc1 (configuration not stated),6.31 µM
22,Cc1ccc(S(=O)(=O)c2c(C)nn(C(C)(C)C)c2OC(=O)c2ccco2)cc1,12.1 µM

row,Compound,EC50
1,O=C(Nc1ccc(Cl)cc1)N1CCCN(Cc2ccc(F)cc2)C1,12.6 µM
2,CN1CCN(Cc2cc(COCc3ccccc3)c3cccnc3c2O)CC1,6.08 µM
3,CCc1ccc2c(c1)/C(=C/C(=O)c1cccs1)C(=O)N2,7 µM
4,CC[n+]1cc(-c2ccccc2)nc(N2CCOCC2)n1,9.86 µM
5,Cc1ccccc1-n1ncc2c([N+](=O)[O-])cc([N+](=O)[O-])cc21,9.29 µM
6,CC1=CC(C)(C)N2C(=O)C3(C(C#N)=C(N)Oc4cc(O)ccc43)c3c(C)c(C)cc1c32 (configuration not stated),6.14 µM
7,Cc1ccc2nc(NC(=O)CSc3ncnc4c3oc3ccccc34)sc2c1,5.79 µM
8,CCOc1ccc(-c2n[nH]c(C)c2Oc2ccc(OC)cc2)c(O)c1,12.4 µM
9,O=C(Nc1nccs1)c1c(O)c2cccc3c2n(c1=O)CCC3,20.4 µM
10,CC(C)(C)C1CC=C2C(C#N)=C(N)C(C#N)(C#N)C(c3cccs3)C2C1 (configuration not stated),12.2 µM
11,N=c1c2c(-c3ccccc3)c(-c3ccccc3)n(Cc3ccco3)c2ncn1Cc1ccco1,1.82 µM
12,OC(COc1ccc(Cl)c2ccccc12)CN1CCN(c2ccccn2)CC1 (configuration not stated),12.3 µM
13,Cc1ccccc1C(=O)c1cccn1CC(=O)NCCN1CCN(c2cccc(C)c2C)CC1,8.36 µM
14,COC(=O)NC(=C(Cl)Cl)S(=O)(=O)c1ccccc1,8.53 µM
15,Cc1ccc(S(=O)(=O)c2c(C)nn(C(C)(C)C)c2OC(=O)c2ccc(Br)o2)cc1,4.57 µM
16,Cc1ccccc1-c1nc(CN2CCC(C(=O)NCCC3=CCCCC3)CC2)c(C)o1,6.73 µM
17,CCSc1nnc(NC(=O)c2ccccn2)s1,1.81 µM
18,CCCSc1nc2c(cnn2-c2ccc(C)cc2)c(=O)[nH]1,5.19 µM
19,CN1CCN(c2ccccc2NC(=O)c2ccc(-c3ccc(Cl)cc3Cl)o2)CC1,6.37 µM
20,COc1ccc(-c2nnc(NC(=O)c3ccc(S(=O)(=O)N4CCCc5ccccc54)cc3)o2)cc1,2.96 µM
21,CN1CCN(CCCN2c3ccccc3Sc3ccc(C(F)(F)F)cc32)CC1,6.57 µM
22,CCc1nc(SCC(=O)Nc2ccc3c(c2)OCCO3)c2oc3ccccc3c2n1,9.5 µM

row,Compound,EC50
1,CC(=O)c1cccc(NC(=O)Nc2ccc3c(c2)N(C)C(=O)CS3)c1,9.94 µM
2,CCN(CC)CCn1c(=N)n(CCOc2ccccc2)c2ccccc21,14.2 µM
3,Nc1nc(-c2ccccc2)cc(-c2ccccc2O)n1,12.4 µM
4,CC(=O)n1cc(-c2ccncc2)c2ccccc21,> 10 µM (inactive)
5,Cc1cccc(N2CCN(C(=O)c3ccc4nc(-c5ccco5)c(-c5ccco5)nc4c3)CC2C)c1 (configuration not stated),9.47 µM
6,O=C(CCC1COc2ccccc2O1)Nc1ccc(Cl)cn1 (configuration not stated),17.6 µM
7,COc1ccc2cc3cc(C(=O)Nc4ccc5c(c4)OCCO5)oc3nc2c1,11.7 µM
8,Cc1ccc(-c2csc3ncnc(Sc4nnc(CN5CCCCCC5=O)o4)c23)cc1,5.55 µM
9,CCCCOc1ccc(C(=O)C(CN2CCOCC2)c2ccccc2)cc1 (configuration not stated),3.08 µM
10,CCOC(=O)N1CCc2c(sc(NC(=O)c3ccc(S(=O)(=O)N4CCCC4)cc3)c2C#N)C1,17.5 µM
11,Cc1cccc(-c2nc(CN3CCCC(C(=O)NC4CCCCCC4)C3)c(C)o2)c1 (configuration not stated),10.8 µM
12,CC1(c2ccccc2)CC(C)(C)N2C(=O)C3(C(C#N)=C(N)Oc4cc(O)ccc43)c3cccc1c32 (configuration not stated),6.69 µM
13,CCOC(=O)c1c(C)[nH]c(C(=O)OC/C(O)=C(\C#N)c2nc3ccccc3[nH]2)c1C,11.6 µM
14,Cc1ccc(C)c(N2CCN(CCCNC(=O)Cn3cc4c(n3)CCCCC4)CC2)c1,10.9 µM
15,CCC(C)NC(=O)c1c(N)n(/N=C/c2ccccn2)c2nc3ccccc3nc12 (configuration not stated),9.34 µM
16,COc1ccc(C(=O)C(CN2CCOCC2)c2ccccc2)cc1 (configuration not stated),11.7 µM
17,Cc1oc(-c2ccc(Cl)cc2)nc1CN1CCC(C(=O)N2CCN(Cc3ccccc3)CC2)CC1,8.43 µM
18,Cc1ccc(Cn2nc(C)c(NC(=O)c3cc(-c4ccc5c(c4)OCO5)on3)c2C)cc1,10.2 µM
19,CCn1cc(C(=O)NCc2ccc3c(c2)OCO3)c(=O)c2cc(F)c(N3CCN(C(=O)c4ccco4)CC3)cc21,10.4 µM
